From PubChem BioAssay AID492951 (Molecular Libraries Program, Specialized Chemistry Center, …, 2010) come the findings set out here.

Calls of active or inactive are those of the source.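 The calls were made as follows: active = inhibition above 10%; inactive = the rest.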

Hexokinase-4 (Homo sapiens), sequence (P35557 whole entry, looked up): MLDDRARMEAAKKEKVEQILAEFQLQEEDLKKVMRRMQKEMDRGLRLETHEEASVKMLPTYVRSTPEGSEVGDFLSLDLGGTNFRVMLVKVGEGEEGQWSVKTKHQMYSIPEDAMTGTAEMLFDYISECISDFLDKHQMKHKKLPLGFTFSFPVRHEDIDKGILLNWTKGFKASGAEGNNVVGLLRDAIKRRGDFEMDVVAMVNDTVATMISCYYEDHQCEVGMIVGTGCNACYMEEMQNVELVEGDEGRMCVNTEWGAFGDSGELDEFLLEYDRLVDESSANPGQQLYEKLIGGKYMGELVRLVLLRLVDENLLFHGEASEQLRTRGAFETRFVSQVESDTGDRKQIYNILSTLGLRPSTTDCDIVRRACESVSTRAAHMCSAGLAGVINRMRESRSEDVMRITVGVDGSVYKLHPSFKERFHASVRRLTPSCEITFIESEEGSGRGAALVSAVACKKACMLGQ

This assay concerns the target Hexokinase-4 (Homo sapiens) (UniProt P35557). Briefly: human glucokinase inhibition, counter-screen for TbHK1 inhibitor project, biochemical, recombinant hGlck (AID 492951). The conditions noted are these: G6PDH-coupled NADH absorbance 340 nm, at 10 µM; hits give high values. The method in brief:
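Material: Recombinant human glucokinase, G6PDH-coupled | Medium: TEA buffer pH 7.9 with 3.3 mM MgCl2, 0.75 mM NAD+ | Also added: 20 mM glucose as reaction starter, plus 1 mM ATP | Compound dosing: One dose, 10 µM final | Schedule: 10 min preincubation at room temperature | Measured by: A340 of NADH | Repeats: Three replicates per compound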
A general note: A counterscreen serves to expose hits that act by an unwanted route or on another target.
Regarding `Cc1cccc(C(=O)Nc2cc(Cl)ccc2C(=O)O)c1`, the result was inactive.

As to `O=c1c(O)c(-c2ccc(O)c(O)c2)oc2cc(O)cc(O)c12`, the inhibition (as a rule, the relative decrease from the control value, in per cent) was 68.9% (active).

As for `O=C(Cn1sc2ccccc2c1=O)NCc1ccccc1`, the outcome was inactive.

As to `COc1ccc(-n2sc3ccccc3c2=O)cc1`, the result was inactive.

For the compound `O=C(Nc1cc(Cl)ccc1C(=O)O)c1ccc2ccccc2c1`, the inhibition is 11.5% (active).

In the case of `CN(C)S(=O)(=O)c1cccc(-n2sc3ccccc3c2=O)c1`, the inhibition was 22.1% (active).

For `COc1ccc(NC(=O)c2ccc(Cl)cc2C(=O)O)cc1`, the outcome was inactive.

On to `COC(=O)c1ccc(Cl)cc1NC(=O)c1ccccc1OC`, for which the outcome was inactive.

With `O=c1c2c(Br)cccc2sn1-c1ccccc1`, the inhibition was 12.5% (active).

For `O=C(Nc1cc(Cl)ccc1C(=O)O)c1ccc(C2CCCC2)cc1`, the inhibition is 21.1% (active).

Regarding `O=C(Cn1sc2ccccc2c1=O)Nc1cccc(I)c1`, the result was inactive.

In the case of `CC(C)(C)c1ccc(C(=O)Nc2c(C(=O)O)ccc(Cl)c2Cl)cc1`, the result was inactive.

Turning to `O=c1c2cc(Br)ccc2sn1-c1ccccc1`, the inhibition is 38.4% (active).

With `O=C(Cn1sc2cc(F)ccc2c1=O)Nc1ccccc1`, the inhibition was 39.6% (active).

In the case of `COc1ccc(C(=O)Nc2cc(Cl)ccc2C(=O)O)cc1`, the inhibition is 7.8% (inactive).

For the compound `Cc1cc(C(C#N)c2ccc(Cl)cc2)c(Cl)cc1NC(=O)c1cc(I)cc(I)c1O` (centres undefined), the inhibition was 24.3% (active).

As for `O=C(Nc1cc(Cl)ccc1C(=O)O)c1ccc(C(F)(F)F)cc1`, the result was inactive.

Consider `Cc1ccc(-n2sc3cc(F)ccc3c2=O)c(C)c1`, for which the inhibition is 55.6% (active).

On to `COc1ccc(C(=O)Nc2cc(Cl)ccc2[N+](=O)[O-])cc1`, for which the outcome was inactive.
